Laboratory results reported in ChEMBL document CHEMBL1127053, “3,4-Dimethyl-4-(3-hydroxyphenyl)piperidines: opioid antagonists with potent anorectant activity” (J Med Chem, 1993).

Assays:
[1] = target: T1, Adrenergic receptor alpha-1 (Rattus norvegicus, UniProt P15823+P23944+P43140); experiment: Tested for affinity against alpha-adrenergic using [3H]WB-4101 in rat brain; format: tissue-based
T1 sequence (P15823 whole entry): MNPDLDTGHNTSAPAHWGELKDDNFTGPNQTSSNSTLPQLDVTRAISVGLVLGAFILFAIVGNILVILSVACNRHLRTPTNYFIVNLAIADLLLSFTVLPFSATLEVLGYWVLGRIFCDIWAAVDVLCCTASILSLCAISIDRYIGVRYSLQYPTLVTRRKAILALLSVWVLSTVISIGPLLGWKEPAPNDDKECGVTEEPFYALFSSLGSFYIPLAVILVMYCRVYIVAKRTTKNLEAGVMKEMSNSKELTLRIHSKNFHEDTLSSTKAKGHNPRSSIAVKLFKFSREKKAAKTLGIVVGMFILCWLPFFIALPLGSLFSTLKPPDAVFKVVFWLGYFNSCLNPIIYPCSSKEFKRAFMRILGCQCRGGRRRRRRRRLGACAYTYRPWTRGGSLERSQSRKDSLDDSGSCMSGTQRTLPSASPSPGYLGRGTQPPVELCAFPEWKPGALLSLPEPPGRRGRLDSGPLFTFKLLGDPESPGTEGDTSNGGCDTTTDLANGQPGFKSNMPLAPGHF
T1 sequence (P23944 whole entry): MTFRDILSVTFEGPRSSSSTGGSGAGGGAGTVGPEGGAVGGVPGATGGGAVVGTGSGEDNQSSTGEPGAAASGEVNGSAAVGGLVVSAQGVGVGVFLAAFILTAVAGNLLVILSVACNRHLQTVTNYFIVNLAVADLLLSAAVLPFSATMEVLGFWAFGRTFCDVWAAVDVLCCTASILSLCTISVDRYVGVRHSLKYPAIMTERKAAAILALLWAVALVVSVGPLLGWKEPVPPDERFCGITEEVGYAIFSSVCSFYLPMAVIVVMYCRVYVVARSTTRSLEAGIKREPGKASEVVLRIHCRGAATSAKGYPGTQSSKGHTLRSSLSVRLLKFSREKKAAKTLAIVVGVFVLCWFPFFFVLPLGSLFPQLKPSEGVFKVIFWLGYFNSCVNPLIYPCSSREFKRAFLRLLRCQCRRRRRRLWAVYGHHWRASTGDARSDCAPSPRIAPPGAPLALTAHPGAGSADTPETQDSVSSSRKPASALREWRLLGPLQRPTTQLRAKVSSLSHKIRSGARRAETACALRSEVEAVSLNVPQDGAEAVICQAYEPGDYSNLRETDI
T1 sequence (P43140 whole entry): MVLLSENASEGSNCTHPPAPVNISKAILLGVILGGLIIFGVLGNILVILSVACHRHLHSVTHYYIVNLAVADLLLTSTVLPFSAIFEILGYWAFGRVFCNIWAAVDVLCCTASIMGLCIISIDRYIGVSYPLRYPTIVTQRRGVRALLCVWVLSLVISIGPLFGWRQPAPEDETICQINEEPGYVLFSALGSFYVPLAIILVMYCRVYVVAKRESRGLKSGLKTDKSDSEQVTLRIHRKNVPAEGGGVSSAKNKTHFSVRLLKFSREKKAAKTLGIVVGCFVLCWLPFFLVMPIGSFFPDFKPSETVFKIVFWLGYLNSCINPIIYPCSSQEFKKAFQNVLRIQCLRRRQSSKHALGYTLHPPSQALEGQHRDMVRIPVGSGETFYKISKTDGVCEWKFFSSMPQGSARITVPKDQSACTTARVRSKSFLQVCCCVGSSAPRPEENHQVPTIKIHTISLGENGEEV
How it was run: (§1)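 Radioligand binding in cortical membranes from male Sprague-Dawley rats (110-150 g). Ligands: [3H]serotonin for 5-HT1, [3H]QNB for muscarinic, [3H]WB4101 for α1, [3H]clonidine for α2, [3H]dihydroalprenolol for β-adrenergic.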

[2] = Tested for affinity against phencyclidine using [3H]phencyclidine in rat brain; format: tissue-based
[3] = target: T2, Adrenergic receptor alpha-2 (Rattus norvegicus, UniProt P22086+P19328+P22909); experiment: Tested for affinity against alpha-2-adrenergic using [3H]clonidine in rat brain; format: tissue-based; how it was run: as §1
T2 sequence (P22086 whole entry): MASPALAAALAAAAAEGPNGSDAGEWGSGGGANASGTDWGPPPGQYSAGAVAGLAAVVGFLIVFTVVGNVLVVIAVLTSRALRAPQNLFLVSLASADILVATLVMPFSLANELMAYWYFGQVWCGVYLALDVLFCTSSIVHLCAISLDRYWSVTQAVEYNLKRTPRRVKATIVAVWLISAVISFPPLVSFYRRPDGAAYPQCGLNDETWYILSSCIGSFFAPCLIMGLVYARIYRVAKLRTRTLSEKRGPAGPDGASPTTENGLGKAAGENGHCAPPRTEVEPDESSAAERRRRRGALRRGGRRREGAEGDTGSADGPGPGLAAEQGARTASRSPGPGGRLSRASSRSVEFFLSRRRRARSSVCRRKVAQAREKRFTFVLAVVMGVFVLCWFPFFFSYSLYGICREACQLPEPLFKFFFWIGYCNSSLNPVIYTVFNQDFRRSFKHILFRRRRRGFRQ
T2 sequence (P19328 whole entry): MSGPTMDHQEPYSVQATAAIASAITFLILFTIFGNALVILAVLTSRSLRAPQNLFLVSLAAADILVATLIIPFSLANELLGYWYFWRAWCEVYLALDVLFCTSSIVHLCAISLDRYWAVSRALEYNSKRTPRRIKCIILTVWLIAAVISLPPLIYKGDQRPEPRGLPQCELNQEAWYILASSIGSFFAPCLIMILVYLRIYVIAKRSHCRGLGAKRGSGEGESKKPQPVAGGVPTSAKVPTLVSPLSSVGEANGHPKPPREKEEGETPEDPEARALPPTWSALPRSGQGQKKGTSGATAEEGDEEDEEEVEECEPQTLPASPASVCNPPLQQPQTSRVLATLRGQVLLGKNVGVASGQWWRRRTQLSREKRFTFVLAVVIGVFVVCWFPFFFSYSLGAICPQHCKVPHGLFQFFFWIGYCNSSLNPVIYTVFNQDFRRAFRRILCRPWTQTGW
T2 sequence (P22909 whole entry): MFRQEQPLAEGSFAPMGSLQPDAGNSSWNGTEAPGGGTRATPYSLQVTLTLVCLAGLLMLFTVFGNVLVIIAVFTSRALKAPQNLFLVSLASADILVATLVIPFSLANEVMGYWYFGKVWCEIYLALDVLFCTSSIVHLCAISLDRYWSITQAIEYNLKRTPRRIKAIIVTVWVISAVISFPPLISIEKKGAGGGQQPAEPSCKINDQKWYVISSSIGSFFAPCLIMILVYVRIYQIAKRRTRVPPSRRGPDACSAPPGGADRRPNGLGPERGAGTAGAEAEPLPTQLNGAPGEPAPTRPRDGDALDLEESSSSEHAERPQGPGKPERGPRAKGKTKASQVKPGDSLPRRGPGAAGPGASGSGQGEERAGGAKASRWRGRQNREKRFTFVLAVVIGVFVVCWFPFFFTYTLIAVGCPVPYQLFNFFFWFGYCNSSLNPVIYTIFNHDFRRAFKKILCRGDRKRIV

[4] = target: Delta-type opioid receptor (Mus musculus) (UniProt P32300); conditions: Vas deferens; 2 nM
Sequence of Delta-type opioid receptor (Mus musculus) (P32300 whole entry): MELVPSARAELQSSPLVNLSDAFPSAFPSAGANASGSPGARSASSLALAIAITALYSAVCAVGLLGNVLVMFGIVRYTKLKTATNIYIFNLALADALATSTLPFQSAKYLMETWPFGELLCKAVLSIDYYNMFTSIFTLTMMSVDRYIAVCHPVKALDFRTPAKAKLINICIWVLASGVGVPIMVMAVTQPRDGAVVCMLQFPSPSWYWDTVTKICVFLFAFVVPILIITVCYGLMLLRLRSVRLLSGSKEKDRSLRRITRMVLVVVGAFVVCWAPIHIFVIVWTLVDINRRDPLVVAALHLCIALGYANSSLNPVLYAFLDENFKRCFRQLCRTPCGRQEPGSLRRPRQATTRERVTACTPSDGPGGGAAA

C[C@H]1CN(CC[C@H](O)C2CCCCC2)CC[C@@]1(C)c1cccc(O)c1
IC50 [1]: > 5 µM
IC50 [2]: > 1 µM
IC50 [3]: > 5 µM
Ke [4]: 1.64 nM
